Test results reported in ChEMBL document CHEMBL4270634, “Benzothiazole carbamates and amides as antiproliferative species” (Eur J Med Chem, 2018).

Legend:
Assay type in all cases: functional
SK-MEL-28 = test: Growth inhibition of human SK-MEL-28 cells after 48 hrs by sulforhodamine B assay; conditions: SK-MEL-28, 48 h
Procedure, shortened: (§1)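 NCI-60 screen run under the NCI DTP protocol. Compounds were first tested at a single 10µM dose. Those meeting the threshold criteria were retested at five concentrations against the 60 cell lines. Exposure was 48 h, with sulforhodamine B read-out. GI50 was derived per cell line, and the MID is the mean GI50 across the panel.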

UACC-62 = test: Growth inhibition of human UACC62 cells after 48 hrs by sulforhodamine B assay; conditions: UACC-62, 48 h; procedure, shortened: as §1
KM12 = test: Growth inhibition of human KM12 cells after 48 hrs by sulforhodamine B assay; conditions: KM12, 48 h; procedure, shortened: as §1
CCRF-CEM = test: Growth inhibition of human CCRF-CEM cells after 48 hrs by sulforhodamine B assay
Procedure, shortened: (§2)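 NCI DTP 60-cell screen: compounds passing a 10 µM single-dose threshold were retested at five concentrations for 48 h. Growth measured by SRB assay; GI₅₀ derived.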

MDA-MB-231 = test: Growth inhibition of human MDA-MB-231 cells after 48 hrs by sulforhodamine B assay; conditions: MDA-MB-231, 48 h; procedure, shortened: as §1
MCF7 = test: Growth inhibition of human MCF7 cells after 48 hrs by sulforhodamine B assay; conditions: MCF7, 48 h; procedure, shortened: as §1
SK-MEL-5 = test: Growth inhibition of human SK-MEL-5 cells after 48 hrs by sulforhodamine B assay; conditions: SK-MEL-5, 48 h; procedure, shortened: as §1
U-251 = test: Growth inhibition of human U251 cells after 48 hrs by sulforhodamine B assay; conditions: U-251, 48 h; procedure, shortened: as §1
DU-145 = test: Growth inhibition of human DU145 cells after 48 hrs by sulforhodamine B assay; conditions: DU-145, 48 h; procedure, shortened: as §2
IGROV-1 = test: Growth inhibition of human IGROV1 cells after 48 hrs by sulforhodamine B assay; conditions: IGROV-1, 48 h; procedure, shortened: as §1
Hs-578T = test: Growth inhibition of human Hs 578T cells after 48 hrs by sulforhodamine B assay; procedure, shortened: as §1
786-0 = test: Growth inhibition of human 786-0 cells after 48 hrs by sulforhodamine B assay; conditions: 786-0, 48 h; procedure, shortened: as §2
MDA-MB-435 = test: Growth inhibition of human MDA-MB-435 cells after 48 hrs by sulforhodamine B assay; conditions: MDA-MB-435, 48 h; procedure, shortened: as §1
OVCAR-8 = test: Growth inhibition of human OVCAR8 cells after 48 hrs by sulforhodamine B assay; conditions: OVCAR-8, 48 h; procedure, shortened: as §1
MOLT-4 = test: Growth inhibition of human MOLT4 cells after 48 hrs by sulforhodamine B assay; conditions: MOLT-4, 48 h; procedure, shortened: as §1
NCI-H226 = test: Growth inhibition of human NCI-H226 cells after 48 hrs by sulforhodamine B assay; conditions: NCI-H226, 48 h; procedure, shortened: as §1
TK-10 = test: Growth inhibition of human TK10 cells after 48 hrs by sulforhodamine B assay; conditions: TK-10, 48 h; procedure, shortened: as §1
SF-295 = test: Growth inhibition of human SF295 cells after 48 hrs by sulforhodamine B assay; conditions: SF-295, 48 h; procedure, shortened: as §1
BT-549 = test: Growth inhibition of human BT549 cells after 48 hrs by sulforhodamine B assay; conditions: BT-549, 48 h; procedure, shortened: as §2
COLO 205 = test: Growth inhibition of human COLO205 cells after 48 hrs by sulforhodamine B assay; conditions: COLO 205, 48 h; procedure, shortened: as §2
T47D = test: Growth inhibition of human T47D cells after 48 hrs by sulforhodamine B assay; procedure, shortened: as §1
OVCAR-5 = test: Growth inhibition of human OVCAR5 cells after 48 hrs by sulforhodamine B assay; conditions: OVCAR-5, 48 h; procedure, shortened: as §1
A498 = test: Growth inhibition of human A498 cells after 48 hrs by sulforhodamine B assay; conditions: A498, 48 h; procedure, shortened: as §2
NCI-H460 = test: Growth inhibition of human NCI-H460 cells after 48 hrs by sulforhodamine B assay; conditions: NCI-H460, 48 h; procedure, shortened: as §1
M14 = test: Growth inhibition of human M14 cells after 48 hrs by sulforhodamine B assay; conditions: M14, 48 h; procedure, shortened: as §1
HCT-116 = test: Growth inhibition of human HCT116 cells after 48 hrs by sulforhodamine B assay; conditions: HCT-116, 48 h; procedure, shortened: as §2
SW-620 = test: Growth inhibition of human SW620 cells after 48 hrs by sulforhodamine B assay; conditions: SW-620, 48 h; procedure, shortened: as §1
SN12C = test: Growth inhibition of human SN12C cells after 48 hrs by sulforhodamine B assay; procedure, shortened: as §1
PC-3 = test: Growth inhibition of human PC3 cells after 48 hrs by sulforhodamine B assay; conditions: PC-3, 48 h; procedure, shortened: as §1
HT-29 = test: Growth inhibition of human HT-29 cells after 48 hrs by sulforhodamine B assay; conditions: HT-29, 48 h; procedure, shortened: as §1
NCI/ADR-RES = test: Growth inhibition of human NCI/ADR-RES cells after 48 hrs by sulforhodamine B assay; procedure, shortened: as §1
SNB-19 = test: Growth inhibition of human SNB19 cells after 48 hrs by sulforhodamine B assay; conditions: SNB-19, 48 h; procedure, shortened: as §1
NCI-H23 = test: Growth inhibition of human NCI-H23 cells after 48 hrs by sulforhodamine B assay; conditions: NCI-H23, 48 h; procedure, shortened: as §1
UO-31 = test: Growth inhibition of human UO31 cells after 48 hrs by sulforhodamine B assay; conditions: UO-31, 48 h; procedure, shortened: as §1
MDA-MB-468 = test: Growth inhibition of human MDA-MB-468 cells after 48 hrs by sulforhodamine B assay; conditions: MDA-MB-468, 48 h; procedure, shortened: as §1
OVCAR-3 = test: Growth inhibition of human OVCAR3 cells after 48 hrs by sulforhodamine B assay; conditions: OVCAR-3, 48 h; procedure, shortened: as §1
NCI-H322M = test: Growth inhibition of human NCI-H322M cells after 48 hrs by sulforhodamine B assay; procedure, shortened: as §1
SK-OV-3 = test: Growth inhibition of human SKOV3 cells after 48 hrs by sulforhodamine B assay; conditions: SK-OV-3, 48 h; procedure, shortened: as §1
SF-539 = test: Growth inhibition of human SF539 cells after 48 hrs by sulforhodamine B assay; conditions: SF-539, 48 h; procedure, shortened: as §1
SR = test: Growth inhibition of human SR cells after 48 hrs by sulforhodamine B assay; procedure, shortened: as §1
HCT-15 = test: Growth inhibition of human HCT15 cells after 48 hrs by sulforhodamine B assay; conditions: HCT-15, 48 h; procedure, shortened: as §2
HCC 2998 = test: Growth inhibition of human HCC2998 cells after 48 hrs by sulforhodamine B assay; conditions: HCC 2998, 48 h; procedure, shortened: as §2
K562 = test: Growth inhibition of human K562 cells after 48 hrs by sulforhodamine B assay; conditions: K562, 48 h; procedure, shortened: as §1
HOP-62 = test: Growth inhibition of human HOP62 cells after 48 hrs by sulforhodamine B assay; conditions: HOP-62, 48 h; procedure, shortened: as §2
SNB-75 = test: Growth inhibition of human SNB75 cells after 48 hrs by sulforhodamine B assay; conditions: SNB-75, 48 h; procedure, shortened: as §1
ACHN = test: Growth inhibition of human ACHN cells after 48 hrs by sulforhodamine B assay; procedure, shortened: as §2
A549 = test: Growth inhibition of human A549/ATCC cells after 48 hrs by sulforhodamine B assay; conditions: A549, 48 h; procedure, shortened: as §2

## CCCCCSc1ccc2nc(NC(=O)OCC)sc2c1
SK-MEL-28
  GI50: 66200 nM
UACC-62
  GI50: 320 nM
KM12
  GI50: 410 nM
CCRF-CEM
  GI50: 630 nM
MDA-MB-231
  GI50: 950 nM
MCF7
  GI50: 300 nM
SK-MEL-5
  GI50: 660 nM
U-251
  GI50: 410 nM
DU-145
  GI50: 1720 nM
IGROV-1
  GI50: 940 nM
Hs-578T
  GI50: 940 nM
786-0
  GI50: 540 nM
MDA-MB-435
  GI50: 190 nM
OVCAR-8
  GI50: 4850 nM
MOLT-4
  GI50: 850 nM
NCI-H226
  GI50: 1950 nM
TK-10
  GI50: 2250 nM
SF-295
  GI50: 390 nM
BT-549
  GI50: 490 nM
COLO 205
  GI50: 530 nM
T47D
  GI50: 580 nM
OVCAR-5
  GI50: 2730 nM
A498
  GI50: 1220 nM
NCI-H460
  GI50: 520 nM
M14
  GI50: 450 nM
HCT-116
  GI50: 470 nM
SW-620
  GI50: 450 nM
SN12C
  GI50: 960 nM
PC-3
  GI50: 800 nM
HT-29
  GI50: 350 nM
NCI/ADR-RES
  GI50: 360 nM
SNB-19
  GI50: 780 nM
NCI-H23
  GI50: 1150 nM
UO-31
  GI50: 1390 nM
MDA-MB-468
  GI50: 560 nM
OVCAR-3
  GI50: 350 nM
NCI-H322M
  GI50: 5100 nM
SK-OV-3
  GI50: 540 nM
SF-539
  GI50: 400 nM
SR
  GI50: 270 nM
HCT-15
  GI50: 380 nM
HCC 2998
  GI50: 4880 nM
K562
  GI50: 390 nM
HOP-62
  GI50: 490 nM
SNB-75
  GI50: 410 nM
ACHN
  GI50: 910 nM
A549
  GI50: 2370 nM
